Experimental findings from paper PMC10984326 (Chemistry & biodiversity, 2023) are described below.

Experiment [1] concerns A375 cells. Description: Flow cytometry analysis of cell cycle. In kind it is cell-based, human. To be noted: for Cell cycle arrest: 5 x IC50; for Sub-G1 DNA content relative to control: 72 h, 5 x IC50 (7b 17.5 μM, 7c 21.5 μM), vs 0.2% DMSO.
The subject of experiment [2] is A375 cells. Description: Wound-healing. In kind it is cell-based, human. Conditions: for Inhibition of migration of A375 cells: after 20, 48 and 54 h, 7b 3.5 μM, 7c 4.3 μM.
Experiment [3] has as its system Human primary dermal fibroblasts. Description: MTT cell viability assay, non-cancerous fibroblasts. To be noted: IC50 of cancer cells compared with IC50 of human fibroblasts. In kind it is cell-based. In a few lines: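 Primary dermal fibroblasts were grown in fibroblast basal medium with low-serum growth supplement at 37°C, 5% CO2. Cells were seeded at 2×10^3/well, and after 24 h were exposed for 72 h to test compound (DMSO solution, up to 10 μM) or 0.1% DMSO. MTT was added for 4 h and the formazan dissolved in DMSO, with absorbance at 540 nm. IC50 came from non-linear regression, and SI from comparing A375 and 35404 IC50s with fibroblast IC50.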

A further experiment concerns 35404 cells. In words: MTT cell viability assay, patient-derived melanoma metastasized to brain. In kind it is cell-based, human. To be noted: read-out: Antiproliferative activity (IC50, μM) 35404 cells, 72 h treatment, up to 10 μM, mean±SD (n=4), IN = inactive.

The structures appear in SMILES notation.

As for `Cc1cc(C(=O)/C(=C\c2cccc(F)c2)c2cccc(F)c2)c(C(=O)N2CCCCC2)c(=O)[nH]1` [Compound 7b, (Z)-4-(2,3-bis(3-fluorophenyl)acryloyl)-6-methyl-3-(piperidine-1-carbonyl)pyridin-2(1H)-one], the Cell cycle arrest entry in the experiment on A375 cells [1] (24 h) is “transient G2 and/or M phase arrest”; in the experiment on A375 cells [1] (48 h and 72 h), “substantial G1 arrest”. Besides, the “DNA fragmentation (sub-G1 DNA)” value with A375 cells [1] (24 h, 5 x IC50 (17.5 μM)) is given as “Statistically significant DNA fragmentation”. The “Sub-G1 DNA content relative to control” value in the experiment on A375 cells [1] is listed as “statistically significant increases”. This compound also gave a Wound surface area in the experiment on A375 cells [2] (4 h of treatment, 3.5 μM (IC50), 0 h = 100%, control 76%) of 93%. Moreover, the “Inhibition of migration of A375 cells” value in the experiment with A375 cells [2] was “statistically significant inhibition of migration”.
In the case of `COc1ccc(/C=C(\C(=O)c2cc(C)[nH]c(=O)c2C(=O)N2CCCCC2)c2ccc(OC)c(C)c2)cc1C` [Compound 7c, (Z)-4-(2,3-bis(4-methoxy-3-methylphenyl)acryloyl)-6-methyl-3-(piperidine-1-carbonyl)pyridin-2(1H)-one], in experiment [3], the “SI (selectivity index)” value is listed as greater than 2. Also, in the experiment on A375 cells [1] (48 h and 72 h), the Cell cycle arrest result is “substantial G1 arrest”. In the experiment on A375 cells [1], the “Sub-G1 DNA content relative to control” value is listed as “statistically significant increases”. Besides, the “Inhibition of migration of A375 cells” value in the experiment with A375 cells [2] was “statistically significant inhibition of migration”.
`Cc1cc(C(=O)/C(=C\c2ccc(C)c(Cl)c2)c2ccc(C)c(Cl)c2)c(C(=O)N2CCCCC2)c(=O)[nH]1` [Compound 7g, (Z)-4-(2,3-bis(3-chloro-4-methylphenyl)acryloyl)-6-methyl-3-(piperidine-1-carbonyl)pyridin-2(1H)-one]: the IC50 with 35404 cells was determined as 0.4 ± 0.2 µM. For the same compound, the “SI (selectivity index)” value in experiment [3] is greater than 20.
